From ChEMBL document CHEMBL2385024, “Antiviral alkaloids produced by the mangrove-derived fungus Cladosporium sp. PJX-41” (J Nat Prod, 2013)
pIC50: −log10 of the molar value.

Tested on: Influenza A virus
Assay: Antiviral activity against Influenza A virus H1N1 infected in dog MDCK cells after 48 hrs by CPE inhibition assay
Type: functional, organism-based
Outline: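 CPE-inhibition format against influenza A (H1N1), with ribavirin run in parallel as the positive control; activity is expressed as IC50.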

Row | SMILES | pIC50
1 | CC(=O)O[C@H](c1nc2ccccc2c(=O)n1[C@@H]1C[C@]2(OC1=O)c1ccccc1N1C(=O)[C@H](C)N[C@H]12)C(C)C [DEOXYNORTRYPTOQUIVALINE] | 4.06
2 | O=C1NCc2nc3ccccc3c(=O)n2[C@@H]1Cc1c[nH]c2ccccc12 | 4.00
3 | O=C1N[C@@H]2c3nc4ccccc4c(=O)n3[C@H]1CC21c2ccccc2N2C(=O)[C@@H]3CCCN3[C@H]21 (stereo not given in full) | 4.09
4 | CC(C)[C@@H]1NC(=O)[C@@H](C[C@]2(O)C(=O)Nc3ccccc32)n2c1nc1ccccc1c2=O [EPI-CLADOQUINAZOLINE] | 4.00
5 | O=C1NC(=O)[C@H](Cc2c[nH]c3ccccc23)n2c1nc1ccccc1c2=O | 4.07
6 | O=C1NC(=O)[C@@H](Cc2c[nH]c3ccccc23)n2c1nc1ccccc1c2=O | 4.00
7 | CC(=O)O[C@H](c1nc2ccccc2c(=O)n1[C@@H]1C[C@]2(OC1=O)c1ccccc1N1C(=O)C(C)(C)N(O)[C@H]12)C(C)C [TRYPTOQUIVALINE] | 4.05
8 | CC(=O)O[C@@H](c1nc2ccccc2c(=O)n1[C@@H]1C[C@]2(OC1=O)c1ccccc1N1C(=O)C(C)(C)N(O)[C@H]12)C(C)C | 4.00
9 | CC(C)=C1NC(=O)[C@@H](C[C@]2(O)c3ccccc3N3C(=O)[C@H](C)N[C@H]32)n2c1nc1ccccc1c2=O | 4.09
10 | CC(C)[C@H]1NC(=O)[C@@H](C[C@]2(O)C(=O)Nc3ccccc32)n2c1nc1ccccc1c2=O [CLADOQUINAZOLINE] | 4.00
11 | NC(=O)c1ncn([C@@H]2O[C@H](CO)[C@@H](O)[C@H]2O)n1 [RIBAVIRIN] | 4.06
12 | CC(=O)O[C@H](c1nc2ccccc2c(=O)n1[C@@H]1C[C@]2(OC1=O)c1ccccc1N1C(=O)C(C)(C)N[C@H]12)C(C)C [DEOXYTRYPTOQUIVALINE] | 4.07
13 | O=C1N[C@@H](O)c2nc3ccccc3c(=O)n2[C@@H]1Cc1c[nH]c2ccccc12 | 4.00
14 | CC(C)=C1NC(=O)[C@@H](C[C@]2(O)c3ccccc3N3C(=O)C(C)(C)N[C@H]32)n2c1nc1ccccc1c2=O | 4.00
15 | O=C1N[C@H]2c3[nH]c4ccccc4c3C[C@@H]1n1c2nc2ccccc2c1=O | < 3.70
